NF-kB neuron act – NF-kB expression increase, human neuronal cells; NF-kB reporter expression; stronger effect = higher value; fold change at 12.5 µM; 190,000 tested, 1.6% active; in the data active = fold change above about 3.3
APP 5'UTR act – APP 5'UTR luciferase reporter activation; SH-SY5Y APP 5'UTR luciferase reporter, luminescence; zero percent = DMSO vehicle wells; activation, % at 2 µM; 190,000 tested, 1% active;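 active = activation above a set limit, based on mean plus 3 SD of controls, cut at about 140% in these data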
STAT3 activator – increases IL-6 driven STAT3 reporter signal; activation (% of control), % at 5.6 µM; 190,000 tested, 0.91% active; U3A cells, IL-6 STAT3-luciferase reporter, luminescence; 100% = signal with IL-6 EC80 alone; AID 871;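 active = activation above the screen-wide mean of compound activation plus 3 SD, cut at about 130% in these data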;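 note: 0% = background luminescence of wells with medium and substrate only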
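Detection: reporter luminescence signal / Assay system: STAT1-lacking human U3A cells, STAT3 luciferase reporter / Incubation: compound pre-incubation 1 h before IL-6, then 6 h stimulation at 37 °C / Control set: IL-6-only high control / Read-out: % activation relative to IL-6 control / Probe or stimulus: Interleukin-6, 33 ng/mL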
STAT1 activator – STAT1 signaling activation. NIH 3T3 STAT1-luciferase reporter, IFN-gamma, luminescence; 100% = IFN-gamma alone, no compound. activation (% of control), % at 5.5 µM. 200,000 tested, 2.6% active;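 active = activation above the screen-wide mean activation plus 3 SD, cut at about 130% in these data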;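 note: raw ratio to IFN-gamma control signal so 100% means no change and 0% no light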
STAT1 blocker – reduces IFN-gamma driven STAT1 reporter signal; NIH 3T3 STAT1-luciferase reporter, luminescence; inhibition, % at 5.5 µM; 200,000 tested, 0.35% active;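 active = inhibition above a set limit, the mean inhibition across all tested compounds plus 3 SD, cut at about 34% in these data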;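 note: 0% = IFN-gamma with DMSO and 100% = IFN-gamma with 300 µM nifuroxazide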
STAT3 blocker – STAT3 signaling inhibition; U3A cells, IL-6 STAT3-luciferase reporter, luminescence; host cell line lacks STAT1; inhibition, % at 5.5 µM; 190,000 tested, 0.89% active; AID 862;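 active = inhibition above the mean inhibition across all screened compounds plus 3 SD, cut at about 44% in these data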;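 note: 0% = DMSO only wells and 100% = 100 µM nifuroxazide control wells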
STAT1 activ conf – confirmation of STAT1 signaling activators; activation (% of control), % at 5.7 µM; 1,200 tested, 97% active; shares compounds with STAT1 activator; NIH 3T3 STAT1-luciferase reporter, IFN-gamma potentiation, luminescence; 100% = IFN-gamma EC80 alone, no compound; AID 1262;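 active = activation above a set limit carried over from the earlier primary STAT1 screen, cut at about 140% in these data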;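 note: simple ratio to median IFN-gamma plus DMSO wells so 0% means no light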
NFkB act – activates NF-kappaB, counter-screen to STAT1 activators. shares compounds with STAT1 activator. HEK293T NF-kB luciferase reporter, TNF-alpha stimulated, luminescence; 100% = TNF-alpha with vehicle only. activation (% of control), % at 5.7 µM. 1,200 tested, 43% active. AID 1306;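 active = activation above the mean of solvent-only control wells plus 3 SD, set per campaign, cut at about 130% in these data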;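 note: TNF-alpha given at a submaximal dose yielding about 80% of full reporter signal; values are well signal over median control so 100% means no change and 0% no light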
STAT3 act STAT1c – human STAT3 activation in STAT1 activator counter-screen; shares compounds with STAT1 activator; U3A cells STAT3-luciferase reporter, IL-6, luminescence; cells lack STAT1; 100 = IL-6 alone, no compound effect; activation (% of control), % at 5.7 µM; 1,200 tested, 46% active;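 active = activation above the solvent-only control well mean plus 3 SD, set per plate batch, cut at about 110% in these data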;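 note: 0% = no luminescence and 100% = median IL-6 plus DMSO wells; higher means more STAT3 reporter activation so hits are non-selective activators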
* = called active by the depositor; nt = no result given. Most compounds without a hit are left out; they make up all but 4.9% or so of the library.

SMILES	NF-kB neuron act	APP 5'UTR act	STAT3 activator	STAT1 activator	STAT1 blocker	STAT3 blocker	STAT1 activ conf	NFkB act	STAT3 act STAT1c
C(=N\Nc1nc2ccccc2s1)/c1ccc2c(c1)OCO2	3.8*	180*	118	209*	-119	-27	272*	123	124*
COc1ccc(NC(=O)c2ccc3ccccc3n2)cc1S(=O)(=O)N1CCCCC1	0.68	-2	113	105	-5	-21	nt	nt	nt
COc1ccc(N=Cc2c(O)[nH]c3ccccc23)cc1	4.9*	181*	82	216*	-128	25	269*	135*	111*
O=C(/C=C/c1ccco1)Nc1ccccn1	3.2	73	88	152*	-58	14	177*	118	103
Nc1nc(-c2ccccc2)nc2sc3c(c12)CCCC3	11*	180*	105	191*	-102	-9	249*	136*	139*
CCOC(=O)C1CCN(c2ncnc3c2cnn3-c2ccc(OC)cc2)CC1	1.1	19	93	112	-13	15	nt	nt	nt
O=C(NC1CCCC1)c1cc(-c2cccs2)on1	9.7*	121	97	173*	-79	3	205*	147*	115*
O=c1/c(=C\c2ccc3c(c2)OCO3)sc2n1CCCN=2	4.7*	94	97	154*	-59	6	200*	139*	107
C=CCNc1nc(-c2ccc([N+](=O)[O-])cc2)cs1	4*	72	82	151*	-58	24	194*	136*	88
O=C(NC1CCCCC1)C(c1ccc(F)cc1)N(Cc1ccco1)C(=O)CN1C(=O)c2ccccc2S1(=O)=O (stereo unspecified)	1.1	25	106	95	6	-8	nt	nt	nt
COc1ccc(CCNC(=O)C2CCN(C(=O)c3ccc([N+](=O)[O-])cc3)CC2)cc1	1.1	-23	85	104	-6	24	nt	nt	nt
Cc1ccc(NC(=O)/C=C\C(=O)NCC(=O)O)cc1C	1	-1	98	96	4	6	nt	nt	nt
Cc1ccccc1/C=C1\CCCc2ccccc2C1=O	5.7*	116	92	158*	-63	8	195*	137*	110
Cc1ccc(-c2csc(NC(=O)C3=NN(c4ccccc4)C(=O)CC3)n2)cc1	0.55	3	77	88	13	30	nt	nt	nt
COc1ccc(/C=C/C(=O)Nc2ccccc2)cc1OC	2.9	80	95	152*	-53	10	163*	126	104
O=C(c1ccc(F)cc1)c1cnc(Nc2ccccc2)s1	2.4	126	109	153*	-58	-9	203*	135*	124*
Cc1nn(C)c(C)c1/C=N/NC(=O)c1csc2ccccc12	1.2	-10	107	114	-16	-5	nt	nt	nt
C/C(N)=C(/C#N)C(=O)COC(=O)CCCNC(=O)c1ccc(Cl)cc1	1.2	-31	95	99	0	8	nt	nt	nt
COc1ccc2c(c1)c(=O)oc1cc(OCC(=O)N3CCc4ccccc4C3)ccc12	1.1	nt	104	95	5	-5	nt	nt	nt
Cc1ccc(OCC(=O)N2CCCc3ccccc32)cc1	1.3	30	95	109	-10	9	nt	nt	nt
Cc1csc(NC(=O)c2ccc(C)c([N+](=O)[O-])c2)n1	5.6*	172*	77	184*	-95	26	236*	112	96
COc1ccccc1S(=O)(=O)Nc1ccc2cn[nH]c2c1	1.1	-6	126	98	2	-26	nt	nt	nt
O=C(Cc1ccccc1F)Nc1ccc(SC(F)F)cc1	5.3*	153*	110	162*	-70	-8	169*	128	127*
O=C(NC(=S)Nc1cccc(C(F)(F)F)c1)c1csnn1	1.1	-12	90	102	-4	16	nt	nt	nt
CCOC(=O)C1(CC)NC(c2ccc(OC)cc2OC)C2C(=O)N(C)C(=O)C21 (stereo unspecified)	1.1	8	99	103	-4	6	nt	nt	nt
COc1ccc(OC)c2sc(NC(=O)c3ccc(Br)s3)nc12	1.2	20	98	101	0	3	nt	nt	nt

Screening data deposited in PubChem by several laboratories.
